Data set [1] is classed as in vitro ADME, human. The note with it: whole blood. In outline: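 Validation arm: fresh whole blood in EDTA or BD P100 tubes, equilibrated 30 min at 4 °C. Spiked with four peptides not used in training, 10 nM each (final). Aliquots taken at 0–7.5 h and centrifuged 1800g for 10 min. Plasma deproteinised with acidified acetonitrile, then quantified by UPLC–MS/MS MRM. Decay constant taken from the ln-linear slope. T50/T90 derived assuming first-order kinetics, SEM by error propagation.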

Data set [2] is classed as in vitro ADME, human. The note with it: for original content still present / detected in plasma: after 1 month of storage at −80 °C, P100 plasma; for T90 in days (±SEM) in P100 plasma: 50 nM, T90 extrapolated. Put shortly: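 Cell-free plasma from BD P100 tubes spiked with the training peptide mix, 50 nM each (final). Aliquots stored at 4, −35 or −80 °C for up to 1 month. Sampled before storage and at 1, 7 and 30 days. Each 50 µL sample was acidified-acetonitrile precipitated, sonicated, boiled and centrifuged, then run by UPLC–MS/MS. Content normalised to baseline. T90 extrapolated from first-order decay fits.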

The format of data set [3] is in vitro ADME, human. The note with it: time frame of 7.5 h, at both 4 and 21 °C, all tubes. In outline:
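Fresh donor whole blood, in EDTA, EDTA plus protease-inhibitor cocktail (1:100 final), BD P100 or BD P800 tubes, held 30 min at 4, 21 or 37 °C. Then spiked with peptide mix at 10 nM each (final). Sampled at 0, 2.5, 5 and 7.5 h and centrifuged. Plasma acetonitrile/formic acid precipitated and analysed by amide UPLC–ESI(+)–MS/MS MRM. T0-normalised ln areas fitted first-order (λ). T50/T90 reported ±SEM by error propagation, n = 4.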

[4] abbreviates: external validation, P100 tube, 4 °C.
Where [5] appears, read: head-to-head comparison, EDTA sampling tube at 4 °C.
Setting [6] is: head-to-head comparison, P100 sampling tube at 4 °C.
Setting [7] is: storage at 4 °C, n = 4, up to 1 month.
[8] abbreviates: storage at −35 °C, n = 4, thawed once, up to 1 month.
Setting [9] is: storage at −80 °C, n = 4, thawed once, up to 1 month.

“And” between values parts separate entries of the source, which are not always exact repeats. Equal entries are not always repeated. Where two headings read alike, the source gives them in different places. Where no end group is shown, it is not given here.

For ESRLPKIRFDFIFPRKK [Q054], in data set [1] (setting [4]), the “T50 [±SEM]” value was 1.87 [±0.17] h, the “T90 [±SEM] (time where 90% of the peptide is still present)” value was 0.28 [±0.03] h and the “decay constant (λ) [±SEM]” value was “–0.00619 [±0.00056]”.
Turning to ESRVSRIILDFLFQRKK [Q055], in data set [1] (setting [4]), the “T50 [±SEM]” value is 1.49 [±0.12] h, the “T90 [±SEM] (time where 90% of the peptide is still present)” value is 0.23 [±0.02] h and the “decay constant (λ) [±SEM]” value is “–0.00776 [±0.00064]”. In data set [1] (setting [5]), the “T50 [±SEM]” value was 1.35 [±0.33] h, the “T90 [±SEM]” value is 0.21 [±0.05] h and the “decay constant (λ) [±SEM]” value was “–0.00856 [±0.0021]”. Besides, in data set [1] (setting [6]), the “T50 [±SEM]” value is 2.07 [±0.36] ^a h, the “T90 [±SEM]” value is 0.31 [±0.05] ^a h and the “decay constant (λ) [±SEM]” value is “–0.00559 [±0.00098]”.
In the case of SDLPFEH [Q164, SDLPFEH], the “original content still present / detected in plasma” value in data set [2] is given as “more than 95%”. For the same substance, the “T90 in days (±SEM) in P100 plasma” value is recorded as 0.95 (±0.23) days in data set [2] (setting [7]), 33.8 (±45.91) days in data set [2] (setting [8]) and 96.3 (±136.01) days in data set [2] (setting [9]).
SGSLSTFFRLFNRSFTQALGK [Q176]: in data set [2], the “original content still present / detected in plasma” value is listed as “more than 95%”. Further, the “T90 in days (±SEM) in P100 plasma” value is 0.48 (±0.02) days in data set [2] (setting [7]), 16.4 (±6.98) days in data set [2] (setting [8]) and 46.4 (±64.18) days in data set [2] (setting [9]).
Consider SIFTLVA [Q184, SIFTLVA], for which, in data set [3], the “degradation of the peptide in whole blood” value is on record as “no degradation”. For the same substance, the “original content still present / detected in plasma” value in data set [2] is reported as around 25%. The “T90 in days (±SEM) in P100 plasma” value in data set [2] (setting [7]) is 2.24 (±0.20) days; in data set [2] (setting [8]) it was 2.56 (±0.21) days; in data set [2] (setting [9]), 2.6 days and 2.61 (±0.23) days.
On to SNLVECVFSLFKKCN [Q076], for which the “T90 in days (±SEM) in P100 plasma” value in data set [2] (setting [7]) was 1.24 (±0.03) days; in data set [2] (setting [8]), 20.4 (±13.67) days; in data set [2] (setting [9]), 13.2 (±4.80) days.

(Values after publication PMC7346264 (ACS Omega, 2020).)
